Converted amounts (≈) assume the structure as drawn.
How the values were obtained:
Format in all cases: functional
Staphylococcus aureus [1] = assay: Antibacterial activity against Staphylococcus aureus novobiocin resistant strain 011HT1
Method in brief: (§1)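 MIC measured by twofold serial dilution in broth microdilution format and read after 24 hours of incubation. The resistance phenotype of each strain (ofloxacin, oxacillin, erythromycin, novobiocin, teicoplanin or vancomycin) was recorded alongside.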

Streptococcus pyogenes [2] = assay: Antibacterial activity against Streptococcus pyogenes 02A1UC1 strain; method in brief: as §1
Enterococcus faecium = assay: Antibacterial activity against vancomycin, teicoplanin and erythromycin resistant Enterococcus faecium 02D31P2 strain
Method in brief: (§2)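 MIC in µg/mL by twofold broth microdilution, read after 24 h incubation. Resistance phenotypes of the strains are as listed for each strain (ofloxacin, oxacillin, erythromycin, teicoplanin, vancomycin).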

Staphylococcus aureus [3] = assay: Antibacterial activity against Staphylococcus aureus 011HT3 strain; method in brief: as §1
[4] = test system: Staphylococcus epidermidis; assay: Antibacterial activity against oxacillin and teicoplanin resistant Staphylococcus epidermidis 012GO39 strain; method in brief: as §2
Staphylococcus aureus [5] = assay: Antibacterial activity against ofloxacin, oxacillin and erythromycin resistant Staphylococcus aureus strain 011GO76; method in brief: as §2
[6] = test system: Staphylococcus epidermidis; assay: Compound was evaluated for antibacterial activity, against oxacillin and teicoplanin resistant Staphylococcus epidermidis 012GO39 strain; method in brief: as §2
Streptococcus pyogenes [7] = assay: Compound was evaluated for antibacterial activity, against Streptococcus pyogenes 02A1UC1 strain; method in brief: as §1

| Compound | MIC (Staphylococcus aureus [1]) [µg/mL] | MIC (Streptococcus pyogenes [2]) [µg/mL] | MIC (Enterococcus faecium) [µg/mL] | MIC (Staphylococcus aureus [3]) [µg/mL] | MIC [4] [µg/mL] | MIC (Staphylococcus aureus [5]) [µg/mL] | MIC [6] [µg/mL] | MIC (Streptococcus pyogenes [7]) [µg/mL] |
| --- | --- | --- | --- | --- | --- | --- | --- | --- |
| CO[C@@H]1[C@@H](OC(=O)c2ccc(C)[nH]2)[C@@H](O)[C@H](Oc2ccc3c(O)c(C(N)=O)c(=O)oc3c2C)OC1(C)C | 2.5 (≈ 4.84 µM) | 0.15 (≈ 0.29 µM) | 2.5 (≈ 4.84 µM) | < 0.04 | – | – | – | – |
| CO[C@@H]1[C@@H](OC(=O)c2ccc(C)[nH]2)[C@@H](O)[C@H](Oc2ccc3c(O)c(C(=O)NCCO)c(=O)oc3c2C)OC1(C)C | 2.5 (≈ 4.46 µM) | 0.15 (≈ 0.268 µM) | 2.5 (≈ 4.46 µM) | < 0.04 | < 0.04 | – | – | – |
| CCOC(=O)/C(=N\OC)c1c(O)oc2c(C)c(O[C@@H]3OC(C)(C)[C@H](OC)[C@@H](OC(=O)c4ccc(C)[nH]4)[C@H]3O)ccc2c1=O | 10 (≈ 16.6 µM) | 0.15 (≈ 0.249 µM) | 5 (≈ 8.3 µM) | < 0.04 | – | – | – | – |
| CO[C@@H]1[C@@H](OC(=O)c2ccc(C)[nH]2)[C@@H](O)[C@H](Oc2ccc3c(O)c(C(=O)Nc4ccccc4)c(=O)oc3c2C)OC1(C)C | 1.2 (≈ 2.02 µM) | 0.6 (≈ 1.01 µM) | > 40 | < 0.04 | < 0.04 | 0.08 (≈ 0.135 µM) | – | – |
| CO[C@@H]1[C@@H](OC(=O)c2ccc(C)[nH]2)[C@@H](O)[C@H](Oc2ccc3c(O)c(/C(C)=N/OCCSc4ncc[nH]4)c(=O)oc3c2C)OC1(C)C | 40 (≈ 60.9 µM) | 0.3 (≈ 0.457 µM) | 10 (≈ 15.2 µM) | 0.3 (≈ 0.457 µM) | 0.3 (≈ 0.457 µM) | 0.3 (≈ 0.457 µM) | – | – |
| CO[C@@H]1[C@@H](OC(=O)c2ccc(C)[nH]2)[C@@H](O)[C@H](Oc2ccc3c(O)c(C(=O)CSC)c(=O)oc3c2C)OC1(C)C | 5 (≈ 8.9 µM) | 0.3 (≈ 0.534 µM) | 5 (≈ 8.9 µM) | < 0.04 | 0.08 (≈ 0.142 µM) | – | – | – |
| CO[C@@H]1[C@@H](OC(=O)c2ccc(C)[nH]2)[C@@H](O)[C@H](Oc2ccc3c(O)c(/C(C)=N/OCCN4CCOCC4)c(=O)oc3c2C)OC1(C)C | 40 (≈ 62.1 µM) | 1.2 (≈ 1.86 µM) | 10 (≈ 15.5 µM) | 0.15 (≈ 0.233 µM) | 0.3 (≈ 0.466 µM) | 0.3 (≈ 0.466 µM) | – | – |
| CCOCC(=O)c1c(O)oc2c(C)c(O[C@@H]3OC(C)(C)[C@H](OC)[C@@H](OC(=O)c4ccc(C)[nH]4)[C@H]3O)ccc2c1=O | 20 (≈ 35.7 µM) | 0.3 (≈ 0.536 µM) | 5 (≈ 8.94 µM) | < 0.04 | 0.08 (≈ 0.143 µM) | 0.08 (≈ 0.143 µM) | – | – |
| CO[C@@H]1[C@@H](OC(=O)c2ccc(C)[nH]2)[C@@H](O)[C@H](Oc2ccc3c(O)c(C(=O)NCCN(C)C)c(=O)oc3c2C)OC1(C)C | 20 (≈ 34 µM) | 1.2 (≈ 2.04 µM) | 10 (≈ 17 µM) | 0.15 (≈ 0.255 µM) | – | 0.3 (≈ 0.511 µM) | – | – |
| CO[C@@H]1[C@@H](OC(=O)c2ccc(C)[nH]2)[C@@H](O)[C@H](Oc2ccc3c(O)c(C(C)=O)c(=O)oc3c2C)OC1(C)C | 5 (≈ 9.7 µM) | 0.15 (≈ 0.291 µM) | 2.5 (≈ 4.85 µM) | < 0.04 | 0.08 (≈ 0.155 µM) | 0.15 (≈ 0.291 µM) | – | – |
| CCOC(=O)c1c(O)oc2c(C)c(O[C@@H]3OC(C)(C)[C@H](OC)[C@@H](OC(=O)c4ccc(C)[nH]4)[C@H]3O)ccc2c1=O | > 20 | 0.3 (≈ 0.55 µM) | 5 (≈ 9.17 µM) | 0.3 (≈ 0.55 µM) | 0.15 (≈ 0.275 µM) | 2.5 (≈ 4.58 µM) | – | – |
| CO/N=C(\C)c1c(O)oc2c(C)c(O[C@@H]3OC(C)(C)[C@H](OC)[C@@H](OC(=O)c4ccc(C)[nH]4)[C@H]3O)ccc2c1=O | 40 (≈ 73.5 µM) | 0.3 (≈ 0.551 µM) | 10 (≈ 18.4 µM) | 0.15 (≈ 0.275 µM) | 0.6 (≈ 1.1 µM) | 5 (≈ 9.18 µM) | – | – |
| CONC(=O)c1c(O)oc2c(C)c(O[C@@H]3OC(C)(C)[C@H](OC)[C@@H](OC(=O)c4ccc(C)[nH]4)[C@H]3O)ccc2c1=O | 5 (≈ 9.15 µM) | 0.15 (≈ 0.274 µM) | 2.5 (≈ 4.57 µM) | < 0.04 | < 0.04 | 0.08 (≈ 0.146 µM) | – | – |
| CO[C@@H]1[C@@H](OC(=O)c2ccc(C)[nH]2)[C@@H](O)[C@H](Oc2ccc3c(O)c(C(=O)OCC(C)C)c(=O)oc3c2C)OC1(C)C | 10 (≈ 17.4 µM) | – | 5 (≈ 8.72 µM) | 0.08 (≈ 0.139 µM) | 0.08 (≈ 0.139 µM) | 2.5 (≈ 4.36 µM) | – | – |
| COC1[C@@H](OC(N)=O)[C@@H](O)[C@H](Oc2ccc3c(O)c(NC(=O)c4ccc(O)c(CC=C(C)C)c4)c(=O)oc3c2C)OC1(C)C (single isomer, unassigned) [NOVOBIOCIN] | 20 (≈ 32.6 µM) | – | 0.3 (≈ 0.49 µM) | < 0.04 | – | – | 0.08 (≈ 0.131 µM) | 0.15 (≈ 0.245 µM) |
| CO[C@@H]1[C@@H](OC(=O)c2ccc(C)[nH]2)[C@@H](O)[C@H](Oc2ccc3c(O)c(NC(=O)c4ccc(O)c(CC=C(C)C)c4)c(=O)oc3c2Cl)OC1(C)C [CHLOROBIOCIN] | 0.15 (≈ 0.215 µM) | < 0.04 | – | < 0.04 | < 0.04 | < 0.04 | – | – |

Source: ChEMBL document CHEMBL1131807, “Synthesis and in vitro evaluation of novel highly potent coumarin inhibitors of gyrase B” (1999)
